Non-standard residues stand in square brackets, D forms with d. Residues, ends and D or L forms follow the SMILES beside them. sY = N[C@@H](Cc1ccc(OS(=O)(=O)O)cc1)C(=O)O
Legend:
XA21 [1] = target: T1, XA21 (Oryza sativa subsp. indica, UniProt Q1MX30); assay: Ethylene production in Ubi::XA21 rice leaves; assay type: cell-based, rice (Oryza sativa ssp. japonica); details: 1 μM peptide, 4 hours, gas chromatography, n = 3, Fig. 3C
T1 sequence (Q1MX30 24-1025): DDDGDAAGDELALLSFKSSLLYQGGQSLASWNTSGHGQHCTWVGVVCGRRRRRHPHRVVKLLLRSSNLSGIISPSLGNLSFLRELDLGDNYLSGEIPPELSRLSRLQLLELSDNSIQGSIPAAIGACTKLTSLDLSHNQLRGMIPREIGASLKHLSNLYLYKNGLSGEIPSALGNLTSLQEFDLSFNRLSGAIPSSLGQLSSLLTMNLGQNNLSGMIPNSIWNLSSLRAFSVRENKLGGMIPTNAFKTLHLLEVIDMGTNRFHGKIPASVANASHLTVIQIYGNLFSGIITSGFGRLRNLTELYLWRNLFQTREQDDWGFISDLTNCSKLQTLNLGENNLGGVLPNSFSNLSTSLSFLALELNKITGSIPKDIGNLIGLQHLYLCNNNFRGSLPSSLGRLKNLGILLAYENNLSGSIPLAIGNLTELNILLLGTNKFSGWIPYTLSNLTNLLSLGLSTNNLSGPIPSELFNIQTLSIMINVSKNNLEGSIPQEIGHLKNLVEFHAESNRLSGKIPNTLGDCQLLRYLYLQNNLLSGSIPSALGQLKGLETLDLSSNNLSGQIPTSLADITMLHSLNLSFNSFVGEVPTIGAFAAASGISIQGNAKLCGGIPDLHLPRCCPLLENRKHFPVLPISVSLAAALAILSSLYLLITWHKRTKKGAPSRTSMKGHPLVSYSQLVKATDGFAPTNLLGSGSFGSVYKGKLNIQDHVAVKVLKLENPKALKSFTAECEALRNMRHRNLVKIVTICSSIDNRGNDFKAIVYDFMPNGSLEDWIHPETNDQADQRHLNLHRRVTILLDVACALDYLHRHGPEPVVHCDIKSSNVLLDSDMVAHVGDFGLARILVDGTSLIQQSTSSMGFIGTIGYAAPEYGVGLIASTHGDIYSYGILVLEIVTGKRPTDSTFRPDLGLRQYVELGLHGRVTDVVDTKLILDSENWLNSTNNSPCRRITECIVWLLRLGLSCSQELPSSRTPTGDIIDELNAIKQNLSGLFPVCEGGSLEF
Method in brief: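 Ubi::XA21 Kitaake plants (3–4 weeks, hydroponic) were used. Leaves were cut into ~0.3 to 0.5 mm strips and floated on water overnight at room temperature. Strips were then incubated with water or peptide (1 μM) in sealed tubes. Ethylene accumulated in the headspace over 4 h was measured by gas chromatography.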

XA21 [2] = target: T1, XA21; assay: ROS production; assay type: cell-based, rice (Oryza sativa ssp. japonica)
Method in brief: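 Leaves of 4- to 6-week-old hydroponic Kitaake and Ubi::XA21 plants were cut along the midvein into 1–1.5 mm pieces and floated overnight on autoclaved ddH2O. Two pieces per well went into L-012 plus horseradish peroxidase (0.5 to 2 mg/ml), with peptide or mock (ddH2O or peptide buffer). Chemiluminescence was read for 3 h at 0.5 s per reading, n = 6. EC50 was the half-maximal total 3-h ROS over a peptide concentration series.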

Row | Molecule | Ethylene production, result in words (XA21 [1]) | EC50 (XA21 [2]) [nM]
1 | HVGGGDYPPPGANPKHDPPPR [RaxX21-Y] | but not RaxX21-Y | 
2 | CC(C)C[C@H](N)C(=O)N[C@@H](Cc1c[nH]c2ccccc12)C(=O)N[C@@H](CCCCN)C(=O)N[C@@H](Cc1c[nH]cn1)C(=O)N[C@H](C(=O)NCC(=O)NCC(=O)NCC(=O)N[C@@H](CC(=O)O)C(=O)N[C@@H](Cc1ccc(OS(=O)(=O)O)cc1)C(=O)N1CCC[C@H]1C(=O)N1CCC[C@H]1C(=O)N1CCC[C@H]1C(=O)NCC(=O)N[C@@H](C)C(=O)N[C@@H](CC(N)=O)C(=O)N1CCC[C@H]1C(=O)N[C@@H](CCCCN)C(=O)N[C@@H](Cc1c[nH]cn1)C(=O)N[C@@H](CC(=O)O)C(=O)N1CCC[C@H]1C(=O)N1CCC[C@H]1C(=O)N1CCC[C@H]1C(=O)N[C@@H](CCCNC(=N)N)C(=O)O)C(C)C [RaxX24-sY] (H-LWKHVGGGD[sY]PPPGANPKHDPPPR-OH; N-terminus and C-terminus assumed) |  | ~30

Source: paper PMC4646787 (Science Advances, 2015)
